Reference: ChEMBL document CHEMBL3286381 (J Med Chem, 2014)
Activity calls are given as the source filed them. The rule behind the calls is not given here.

Key:
[1] = molecular target: T1, P2Y purinoceptor 11 (Homo sapiens) (UniProt Q96G91); experiment: Agonist activity at human P2Y11 receptor expressed in human 1321N1 cells assessed as increase of intracellular calcium level after 30 mins using fura-2 AM by fluorescence assay relative to ATP; type: functional, cell-based
T1 sequence (whole entry): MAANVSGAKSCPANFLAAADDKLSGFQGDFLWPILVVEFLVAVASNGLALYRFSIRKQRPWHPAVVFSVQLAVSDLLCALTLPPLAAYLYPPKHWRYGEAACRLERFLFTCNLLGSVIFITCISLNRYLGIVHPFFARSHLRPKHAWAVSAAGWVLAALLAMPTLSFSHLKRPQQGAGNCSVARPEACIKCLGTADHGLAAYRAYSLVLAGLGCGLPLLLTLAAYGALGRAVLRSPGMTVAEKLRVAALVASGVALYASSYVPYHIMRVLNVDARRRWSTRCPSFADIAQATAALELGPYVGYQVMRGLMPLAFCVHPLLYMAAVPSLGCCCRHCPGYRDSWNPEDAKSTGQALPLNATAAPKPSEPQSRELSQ

P2Y purinoceptor 11 = molecular target: T2, P2Y purinoceptor 11 (Homo sapiens, UniProt Q96G91); experiment: Agonist activity at human P2Y11 receptor expressed in human 1321N1 cells assessed as increase of intracellular calcium level after 30 mins using fura-2 AM by fluorescence assay; type: functional, cell-based
T2 sequence (Q96G91 whole entry): T1 sequence (whole entry)

[2] = molecular target: P2Y purinoceptor 2 (Homo sapiens) (UniProt P41231); experiment: Antagonist activity at human P2Y2 receptor expressed in human 1321N1 cells assessed as effect on UTP-induced effect; type: cell-based
[3] = molecular target: T3, Alkaline phosphatase, tissue-nonspecific isozyme (Homo sapiens) (UniProt P05186); experiment: Inhibition of TNAP (unknown origin) using ATP as substrate assessed as inorganic phosphate release at 100 uM after 15 mins relative to control
T3 sequence (whole entry): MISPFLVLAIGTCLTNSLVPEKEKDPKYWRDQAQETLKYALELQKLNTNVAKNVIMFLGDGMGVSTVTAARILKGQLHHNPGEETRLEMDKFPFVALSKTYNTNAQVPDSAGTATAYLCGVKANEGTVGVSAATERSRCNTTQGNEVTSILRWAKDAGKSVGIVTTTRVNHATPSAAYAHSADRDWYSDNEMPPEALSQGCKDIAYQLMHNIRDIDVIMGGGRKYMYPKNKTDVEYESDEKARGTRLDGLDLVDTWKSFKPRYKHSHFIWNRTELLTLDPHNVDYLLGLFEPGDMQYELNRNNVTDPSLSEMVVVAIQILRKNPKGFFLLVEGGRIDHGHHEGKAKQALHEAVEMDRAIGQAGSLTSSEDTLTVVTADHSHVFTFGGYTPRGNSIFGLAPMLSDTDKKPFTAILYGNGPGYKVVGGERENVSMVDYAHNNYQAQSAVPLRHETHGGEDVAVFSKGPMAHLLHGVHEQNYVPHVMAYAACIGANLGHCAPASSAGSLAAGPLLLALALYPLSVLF

[4] = molecular target: P2Y purinoceptor 2 (Homo sapiens) (UniProt P41231); experiment: Agonist activity at human P2Y2 receptor expressed in human 1321N1 cells assessed as increase of intracellular calcium level at 100 uM after 30 mins using fura-2 AM by fluorescence assay; type: functional, cell-based
[5] = molecular target: T1, P2Y purinoceptor 11 (Homo sapiens); experiment: Agonist activity at human P2Y11 receptor expressed in human 1321N1 cells assessed as increase of intracellular calcium level up to 10 uM after 30 mins using fura-2 AM by fluorescence assay; type: functional, cell-based
[6] = molecular target: T4, Ectonucleotide pyrophosphatase/phosphodiesterase family member 1 (Homo sapiens, UniProt P22413); experiment: Mixed type inhibition of human NPP1 using pNP-TMP as substrate assessed as dissociation constant for enzyme-inhibitor-substrate complex after 20 mins by Dixon and Cornish-Bowden method
T4 sequence (P22413 whole entry): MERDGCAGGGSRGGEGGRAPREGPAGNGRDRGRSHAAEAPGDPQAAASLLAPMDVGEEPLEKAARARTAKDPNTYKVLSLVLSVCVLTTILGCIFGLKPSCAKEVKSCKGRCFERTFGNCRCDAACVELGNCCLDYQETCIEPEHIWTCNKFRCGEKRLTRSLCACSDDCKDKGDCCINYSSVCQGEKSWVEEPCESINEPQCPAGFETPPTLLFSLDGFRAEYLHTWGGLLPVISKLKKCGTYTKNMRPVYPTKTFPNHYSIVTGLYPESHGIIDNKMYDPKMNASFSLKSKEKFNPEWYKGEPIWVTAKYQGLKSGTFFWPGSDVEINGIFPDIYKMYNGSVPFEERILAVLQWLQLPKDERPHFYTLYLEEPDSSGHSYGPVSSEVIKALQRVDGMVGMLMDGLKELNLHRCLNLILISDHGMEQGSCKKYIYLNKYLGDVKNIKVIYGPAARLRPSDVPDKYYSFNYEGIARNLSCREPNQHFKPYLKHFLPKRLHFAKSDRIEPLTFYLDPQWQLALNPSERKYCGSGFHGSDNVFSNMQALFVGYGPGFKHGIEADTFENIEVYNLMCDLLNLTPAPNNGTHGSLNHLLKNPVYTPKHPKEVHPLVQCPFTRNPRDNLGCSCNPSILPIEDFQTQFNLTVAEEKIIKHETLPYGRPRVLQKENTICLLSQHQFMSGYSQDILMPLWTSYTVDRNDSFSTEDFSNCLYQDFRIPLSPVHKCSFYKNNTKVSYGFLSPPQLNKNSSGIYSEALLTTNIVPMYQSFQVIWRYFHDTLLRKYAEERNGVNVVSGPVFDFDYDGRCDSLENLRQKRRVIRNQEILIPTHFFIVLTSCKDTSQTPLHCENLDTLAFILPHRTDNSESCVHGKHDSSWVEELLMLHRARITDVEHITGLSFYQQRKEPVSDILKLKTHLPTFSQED
Outline: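 Human NPP1 (COS-7 lysate) is tested with pNP-TMP hydrolysis at 37 °C in pH 8.5 Tris buffer, reading p-nitrophenol at […]. Substrate is 25, 50 and 100 μM, and inhibitor is 0, 25, 50 and 100 μM. Inhibition type, Ki and Ki′ (EIS complex dissociation constant) come from Dixon and Cornish–Bowden plots of three independent experiments.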

Sequence of P2Y purinoceptor 2 (Homo sapiens) (P41231 whole entry): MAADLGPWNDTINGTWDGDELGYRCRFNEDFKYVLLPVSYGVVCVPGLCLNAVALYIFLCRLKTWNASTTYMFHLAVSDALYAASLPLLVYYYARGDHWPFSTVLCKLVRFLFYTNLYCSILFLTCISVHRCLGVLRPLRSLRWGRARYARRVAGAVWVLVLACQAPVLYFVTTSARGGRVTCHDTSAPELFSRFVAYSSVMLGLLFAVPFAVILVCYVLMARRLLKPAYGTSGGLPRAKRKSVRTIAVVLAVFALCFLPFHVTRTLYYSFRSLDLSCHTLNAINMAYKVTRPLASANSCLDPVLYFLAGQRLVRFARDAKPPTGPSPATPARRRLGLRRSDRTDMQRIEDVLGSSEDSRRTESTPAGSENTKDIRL

Work on Nc1ncnc2c1ncn2[C@@H]1O[C@H](CO[P@@](O)(=S)OP(=O)(O)CP(=O)(O)O)[C@@H](O)[C@H]1O yielded a fold change (FC) [1] of 7.4 and an EC50 (P2Y purinoceptor 11) of 900 nM.
Nc1ncnc2c1ncn2[C@@H]1O[C@H](COP(=O)(O)CP(=O)(O)OP(O)(O)=S)[C@@H](O)[C@H]1O was tested, and the fold change (FC) [1] was 6.7, the inhibition [2] was “inactive” and the inhibition [3] was 8%. For the same compound, the Activity [4] was “inactive”.
With Nc1ncnc2c1ncn2[C@@H]1O[C@H](CO[P@](O)(=S)OP(=O)(O)CP(=O)(O)O)[C@@H](O)[C@H]1O the Activity [5] was “inactive” and the Ki [6] was 4500 nM.
Work on Nc1ncnc2c1ncn2[C@@H]1O[C@H](CO[P@@](O)(=S)OP(=O)(O)C(Cl)(Cl)P(=O)(O)O)[C@@H](O)[C@H]1O yielded a fold change (FC) [1] of 2.2.
With Nc1ncnc2c1ncn2[C@@H]1O[C@H](CO[P@](O)(=S)OP(=O)(O)C(Cl)(Cl)P(=O)(O)O)[C@@H](O)[C@H]1O the inhibition [2] was “inactive”, the inhibition [3] was 17% and the Activity [4] was “inactive”.
